Assay type in all cases: ADME
Series [1] can be described thus: Pseudo first order rate constant of the beta-lactam ring cleavage determined from 1H NMR spectra. The method, boiled down:
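Oxacephem (about 1×10^-2 M initial) in 0.2 M deuteriated carbonate buffer, pD 10.4, μ = 0.5, held at 35 ± 0.5 °C. β-Lactam loss followed by 1H NMR with 64 acquisitions per spectrum. Pseudo-first-order constant from regression of residual oxacephem fraction against time in hours.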

Series [2] can be described thus: Pseudo first order rate constant of the beta-lactam ring cleavage determined from UV spectra (pH 10, 35 degree C). In a few lines: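 Oxacephem at about 7.5×10^-5 M initial in 0.008 M carbonate buffer, μ = 0.1, 35.0 ± 0.2 °C. Loss of UV absorbance near 260 nm recorded continuously over time. Pseudo-first-order constant for β-lactam cleavage obtained by the Guggenheim method.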

The nature of series [3]: Pseudo first order rate constant of the beta-lactam ring cleavage determined from 1H NMR spectra; value is corrected for parallel correction. In a few lines: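 Degradation in 0.2 M deuteriated carbonate buffer, pD 10.4, μ = 0.5, 35 °C, oxacephem about 1×10^-2 M. Time courses of parent and products were recorded by 1H NMR. Rate constants came from kinetic analysis of a parallel-reaction scheme fitted to the experimental curves, which separates the OH− contribution to β-lactam cleavage.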

Here are results for nine molecules from ChEMBL document CHEMBL1123696, “1H NMR study of degradation mechanisms of oxacephem derivatives with various 3'-substituents in alkaline solution” (J Med Chem, 1987).

In the case of `CO[C@@]1(NC(=O)Cc2ccccc2)C(=O)N2C(C(=O)[O-])=C(COC(N)=O)COC21.[Na+]` (some centres undefined), the k obs worked out at 0.45 h⁻¹ in series [1] and 0.23 h⁻¹ in series [2].
For `CO[C@@]1(NC(=O)Cc2ccccc2)C(=O)N2C(C(=O)[O-])=C(CSc3nnnn3C)CO[C@@H]21.[Na+]` the same measures were 0.192 h⁻¹ and 0.204 h⁻¹.
Take `CO[C@@]1(NC(=O)Cc2ccccc2)C(=O)N2C(C(=O)[O-])=C(CO)CO[C@@H]21.[Na+]`: the values for the k obs in series [1] and in series [2] were 0.164 h⁻¹ and 0.139 h⁻¹, respectively.
For `COCC1=C(C(=O)[O-])N2C(=O)[C@](NC(=O)Cc3ccccc3)(OC)[C@H]2OC1.[Na+]` the same measures were 0.204 h⁻¹ and 0.144 h⁻¹.
For `CO[C@@]1([N-]C(=O)Cc2ccccc2)C(=O)N2C(C(=O)[O-])=C(C[n+]3ccccc3)CO[C@@H]21.[Na+]` the same measures were 1.39 h⁻¹ and 1.26 h⁻¹.
For `CO[C@@]1(NC(=O)Cc2ccccc2)C(=O)N2C(C(=O)[O-])=C(CC#N)CO[C@@H]21.[Na+]` the same measures were 0.289 h⁻¹ and 0.234 h⁻¹.
Take `CO[C@@]1(NC(=O)Cc2ccccc2)C(=O)N2C(C(=O)[O-])=C(COC(C)=O)CO[C@@H]21.[Na+]`: the results for the k obs in series [3], in series [1] and in series [2] were 0.308 h⁻¹, 0.255 h⁻¹ and 0.285 h⁻¹, respectively.
As to `CO[C@@]1(NC(=O)Cc2ccccc2)C(=O)N2C(C(=O)[O-])=C(C)CO[C@@H]21.[Na+]`, the values for the k obs in series [1] and in series [2] were 0.0484 h⁻¹ and 0.0346 h⁻¹, respectively.
For `CO[C@@]1(NC(=O)Cc2ccccc2)C(=O)N2C(C(=O)[O-])=C(CSC)CO[C@@H]21.[Na+]` the same measures were 0.11 h⁻¹ and 0.101 h⁻¹.
